TAAR1 agonist – agonists of human TAAR1; CHO RD-HGA16 TAAR1, Fluo-8 calcium fluorescence; vehicle wells 0%, saturating PEA agonist 100%; 360,000 tested, 0.99% active; activation, % at 3 µM; Q96RJ0; AID 624467;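 active = activation above the mean activation of all test compounds in the run plus 3 SD, cut at about 38% in these data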
Target sequence (Q96RJ0 whole entry, looked up): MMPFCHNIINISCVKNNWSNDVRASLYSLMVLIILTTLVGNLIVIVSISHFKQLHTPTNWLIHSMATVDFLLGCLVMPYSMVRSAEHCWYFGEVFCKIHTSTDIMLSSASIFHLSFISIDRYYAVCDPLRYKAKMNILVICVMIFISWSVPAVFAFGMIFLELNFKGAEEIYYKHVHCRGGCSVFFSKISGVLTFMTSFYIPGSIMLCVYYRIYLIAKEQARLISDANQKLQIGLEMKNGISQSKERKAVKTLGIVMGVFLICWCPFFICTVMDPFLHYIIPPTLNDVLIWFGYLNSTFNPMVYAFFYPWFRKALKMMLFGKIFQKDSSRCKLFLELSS
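System: CHO RD-HGA16 cells carrying human TAAR1 plus Gα16; Incubation: 17-24 h seeding, 75 min 37 °C dye, 30 min RT; Measured by: Fluo-8 fluorescence, 5 s baseline then 140 s kinetic read; Control set: DMSO and PEA EC100; Replication: single well for each compound.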
TAAR1 antag – antagonists of human TAAR1; 360,000 tested, 1.5% active; CHO RD-HGA16 TAAR1, Fluo-8 calcium fluorescence, antagonist; inhibition, % at 3 µM; Q96RJ0;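 active = inhibition above a per-plate cutoff, the mean inhibition of test compounds on that plate plus 3 SD, cut at about 49% in these data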;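 note: 0% = DMSO plus EC80 beta-PEA response and 100% = DMSO alone without agonist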
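System: CHO RD-HGA16 cells bearing hTAAR1. Reagent: EC80 β-phenethylamine stimulus. Schedule: seeding 17-24 h prior, 75-min 37 °C, 30-min RT dye loading. Signal: Fluo-8 intracellular calcium dye fluorescence, real-time kinetic reads. Read-out: % inhibition from peak post-agonist over basal fluorescence ratio. Benchmarks: vehicle wells and EC80 agonist wells. Replicates: n of 1.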
CHRM4 agonist – agonists of human muscarinic M4 receptor (CHRM4); P08173; activation, % at 3 µM; CHO-K1 hM4/Gqi5, Fluo-8 calcium fluorescence; vehicle 0%, full acetylcholine response 100%; 360,000 tested, 0.14% active;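 active = activation above the run mean over all test wells plus 3 SD, cut at about 32% in these data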;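 note: peak over basal fluorescence ratio per well then scaled between controls; 0% = DMSO wells and 100% = acetylcholine at EC100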
M4 PAM – potentiates acetylcholine response at human M4 receptor; P08173; CHO-K1 hM4/Gqi5, Fluo-8 calcium fluorescence, ACh EC20; 0% = ACh EC20, 100% = maximal ACh; activation, % at 3 µM; 360,000 tested, 0.4% active; AID 624126;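 active = activation above its plate's cutoff, the mean activation of sample wells plus 3 SD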
CHRM4 antagonist – blocks acetylcholine activation of human M4 receptor. 360,000 tested, 0.73% active. CHO-hM4 cells, ACh EC80, Fluo-8 calcium fluorescence. P08173. inhibition, % at 3 µM. AID 624125;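 active = inhibition above its plate's cutoff, the mean inhibition of sample wells plus 3 SD, cut at about 27% in these data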;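 note: 0% = acetylcholine EC80 with DMSO and 100% = DMSO without agonist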
TAAR1 ag confirm – human TAAR1 agonism, confirmed; CHO RD-HGA16 TAAR1, Fluo-8 calcium fluorescence; scaled: DMSO 0%, maximal phenethylamine 100%; shares compounds with TAAR1 agonist; 2,400 tested, 82% active; activation, % at 3 µM;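 active = activation above a cutoff set at the run's mean compound activation plus 3 SD, cut at about 39% in these data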
Ga16 ag counter – counter-screen for TAAR1 agonists: nonselective agonists in parental cells. shares compounds with TAAR1 agonist. CHO-Ga16 parental, Fluo-8 calcium fluorescence; normalized to maximal ATP response, DMSO zero. activation, % at 3 µM. 2,400 tested, 50% active. AID 651787;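 active = activation above the run cutoff, the mean activation over all tested wells plus 3 SD, cut at about 12% in these data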;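 note: 0% = DMSO wells and 100% = maximal ATP response on the peak over basal ratio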
TAAR1 desensitize – counter-screen for human TAAR1 agonists: agonists that desensitize TAAR1. shares compounds with TAAR1 agonist. CHO RD-HGA16 hTAAR1, Fluo-8 calcium, beta-PEA response inhibition. inhibition, % at 3 µM. 2,400 tested, 46% active. AID 651951;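 active = inhibition above the run cutoff, the mean inhibition of all test compounds plus 3 SD, cut at about 49% in these data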;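 note: beta-PEA stimulus applied at its EC80; loss of beta-PEA calcium signal after compound pretreatment read as receptor desensitization; 0% = DMSO with beta-PEA at EC80 and 100% = DMSO alone without agonist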
Ga16 nonsel ant – nonselective Ga16 antagonist in TAAR1 agonist counter-screen | shares compounds with TAAR1 agonist | CHO-Ga16 ATP-induced calcium, Fluo-8 fluorescence | inhibition, % at 3 µM | 2,400 tested, 39% active | AID 651952;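 active = inhibition above the plate's mean compound inhibition plus 3 SD, computed per plate, cut at about 22% in these data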;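 note: 0% = EC80 ATP with DMSO and 100% = DMSO wells without ATP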
Starred values were filed as active, the others as inactive; · = no result shown. Sampled rows, rich in hits. Any-hit rate of the full collection: about 3%.

SMILES	TAAR1 agonist	TAAR1 antag	CHRM4 agonist	M4 PAM	CHRM4 antagonist	TAAR1 ag confirm	Ga16 ag counter	TAAR1 desensitize	Ga16 nonsel ant
Cc1ccc(-c2cc(C(=O)NC3CCCC3)no2)cc1	51*	13	2	-6	4	10	6	7	13
CCNc1nc(N2CCCC2)nc(N2CCCC2)n1	16	-11	0	-8	4	·	·	·	·
COCCN=C1Sc2ccccc2[C@@H]2C[C@H]3[C@H](CON3C)CN12	1	-8	·	·	·	·	·	·	·
c1ccc2c(CC3=NCCN3)cccc2c1	97*	74*	2	4	0	95*	10	90*	-1
O=c1[nH]ncc(N/N=C/c2ccccc2)c1Cl	64*	78*	-1	5	9	92*	2	93*	-3
Cc1ccc2c(c1)[nH]c1c(=O)n(Cc3ccco3)cnc12	73*	28	3	2	-5	101*	74*	89*	66*
COc1ccccc1CCNC(=O)CC1C(=O)NCCN1CCCc1ccccc1 (stereo unspecified)	74*	17	2	-3	2	71*	2	43	11
Clc1ccc(C[n+]2csc3ccccc32)cc1	2	9	0	-8	9	·	·	·	·
Cc1ccc(C(=O)Nc2nc(C(N)Cc3ccc(C(F)(F)F)cc3)cs2)cc1 (stereo unspecified)	65*	44	36*	-5	8	52*	29*	45	43*
O=c1oc2c(O)cccc2cc1-c1nc2ccccc2[nH]1	83*	9	25	-12	13	93*	90*	46	29*
Cc1ccc(/C=C2\C(=O)ON=C2c2ccccc2)o1	7	17	19	-7	5	·	·	·	·
NC(N)=N/N=C/c1ccccc1	63*	89*	1	2	-3	91*	5	94*	7
CCc1sc(C(=O)Nc2cccnc2)cc1Br	65*	22	7	-1	1	48*	33*	16	11
Cc1nc(NCCc2ccccc2)c2nnn(Cc3ccccc3Cl)c2n1	86*	79*	1	-2	7	91*	8	85*	8
N#C/C(=C\c1cccn1S(=O)(=O)c1cccc([N+](=O)[O-])c1)S(=O)(=O)c1ccc(F)cc1	7	-9	3	2	-1	·	·	·	·
Cc1nn(CC(=O)N/N=C/c2cccs2)c(C)c1[N+](=O)[O-]	57*	38	1	1	-4	80*	6	72*	4
O=c1[nH][nH]c2c1[C@H](c1ccc(F)cc1)O[C@H](CCC(F)(F)F)C2	4	-21	2	12	-8	·	·	·	·
CC(=O)Oc1ccc(CN2C(=O)C(CCc3ccccc3)ON=C2c2cnccn2)cc1 (stereo unspecified)	10	25	13	1	2	·	·	·	·
N/C(Cc1cccc2ccccc12)=N\OC(=O)Cc1cccs1	61*	26	-1	-3	4	74*	1	24	3
O=C(COC(=O)Cn1cnc2ccccc2c1=O)Nc1ccc(Cl)cc1	49*	14	4	3	-7	66*	2	28	4
CN1CCN(C2=Cc3ccc(Cl)cc3Sc3ccc(F)cc32)CC1	49*	12	10	-11	18	57*	41*	57*	44*
CN1CC[C@@H]2CN(S(=O)(=O)c3ccccc3)[C@H](c3ccccc3Br)C[C@@H]21	2	-1	·	·	·	·	·	·	·
COc1ccc(C2C(C(=O)NCCN3CCOCC3)c3ccccc3C(=O)N2C2CCCCC2)cc1 (stereo unspecified)	5	15	·	·	·	·	·	·	·
CC(=O)Nc1nc2cc([N+](=O)[O-])ccc2s1	3	12	5	5	-1	·	·	·	·
COc1ccccc1CCN1C(=S)NC(C)(C)CC1(C)O (stereo unspecified)	51*	6	-1	4	-4	74*	0	43	9
SMILES	TAAR1 agonist	TAAR1 antag	CHRM4 agonist	M4 PAM	CHRM4 antagonist	TAAR1 ag confirm	Ga16 ag counter	TAAR1 desensitize	Ga16 nonsel ant
O=C(NCCc1ccccc1)c1ccc(Br)o1	67*	27	-1	1	10	77*	3	40	1
C=CCN=C1NC(CCc2ccccc2)C(C(=O)OC)=C(C)N1Cc1ccccc1C(F)(F)F (stereo unspecified)	10	-9	·	·	·	·	·	·	·
Nc1ccc2ccc(N)cc2c1	3	-3	·	·	·	·	·	·	·
Cc1ccc(NN2C(=O)C=C(c3ccccc3)C2=O)cc1	52*	43	5	-16	35*	27	20*	26	44*
CCCCn1cnc2c(c(-c3ccccc3)c(-c3ccccc3)n2Cc2ccco2)c1=N	35	-13	0	-8	6	·	·	·	·
CC(=O)N1C[C@H]2CON(C)[C@H]2C[C@H]1c1ccc(-c2cccnc2)cc1	10	-25	1	1	3	·	·	·	·
C=CCN=C1NC(c2ccc(Cl)cc2)C(C(=O)OC)=C(C)N1Cc1cccc(C(F)(F)F)c1 (stereo unspecified)	65*	75*	·	·	·	76*	47*	89*	72*
CCCc1c(-c2cccc(Br)c2)ncn1Cc1cccc(-c2ccccc2)c1	6	18	3	-14	6	·	·	·	·
C[C@H](O)[C@@H]1C(=O)N2CCc3ccc(-c4ccccc4)cc3[C@@H]2C[C@@H]1N(C)C(=S)Nc1ccc(F)cc1	66*	-3	4	14	-27	70*	34*	49*	46*
